Test results: ChEMBL document CHEMBL4266056, “Discovery and Pharmacology of a Novel Somatostatin Subtype 5 (SSTR5) Antagonist: Synergy with DPP-4 Inhibition” (ACS Med Chem Lett, 2018)
pIC50: −log10 of the molar value. Calls of active or inactive are those of the source. The rule behind the calls is not given here.

How the values were obtained:
[1] = system: Mus musculus; experiment: Antidiabetic activity in HFD fed C57BL/6N mouse assessed as increase in circulating total GLP-1 levels at 10 mg/kg, po pretreated for 60 mins measured 5 mins post glucose challenge by OGTT; assay type: functional, organism-based
Summary of the method: (§1)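 The SSTR5 antagonist was given orally at 10 mg/kg, alone or combined with des-fluoro sitagliptin at 10 mg/kg, ahead of an oral glucose challenge. Blood was sampled 5 min after glucose for circulating total GLP-1, active GLP-1[7-36] amide and plasma insulin.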

[2] = Drug uptake in C57BL/6N mouse whole blood at 1 mg/kg, po measured at 3 hrs; assay type: ADME, organism-based; conditions: read-out: Drug uptake
Summary of the method: (§2)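 Whole-blood compound exposure was measured 3 h after oral dosing (0.03-3 mg/kg) in HFD mice run through the OGTT dose titration. Unbound levels were derived using the plasma free fraction.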

[3] = target: T1, Nuclear receptor subfamily 1 group I member 2 (Homo sapiens, UniProt O75469); experiment: Activation of human PXR; assay type: ADME
T1 sequence (O75469 whole entry): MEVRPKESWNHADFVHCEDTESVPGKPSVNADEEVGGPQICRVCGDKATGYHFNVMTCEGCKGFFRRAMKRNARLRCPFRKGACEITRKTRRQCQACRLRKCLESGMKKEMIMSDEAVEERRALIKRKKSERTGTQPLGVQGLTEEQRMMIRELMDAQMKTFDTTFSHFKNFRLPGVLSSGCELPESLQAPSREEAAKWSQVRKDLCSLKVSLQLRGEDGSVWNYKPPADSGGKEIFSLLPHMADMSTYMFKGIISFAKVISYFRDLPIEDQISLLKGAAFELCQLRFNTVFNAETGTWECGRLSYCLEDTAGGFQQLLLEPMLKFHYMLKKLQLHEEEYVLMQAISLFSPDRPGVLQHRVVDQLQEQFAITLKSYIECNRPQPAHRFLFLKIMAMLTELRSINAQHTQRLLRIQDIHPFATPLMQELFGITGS

[4] = target: Cytochrome P450 2C9 (Homo sapiens, UniProt P11712); experiment: Inhibition of human CYP2C9; assay type: ADME
[5] = system: Mus musculus; experiment: Antidiabetic activity in HFD fed C57BL/6N mouse assessed as increase in plasma insulin levels at 10 mg/kg, po cotreated with DPP4 inhibitor des-fluoro sitagliptin pretreated with compound for 60 mins followed by glucose challenge measured after 120 mins by OGTT; assay type: functional, organism-based
[6] = Oral bioavailability in dog at 1 mg/kg; assay type: ADME, organism-based, Canis lupus familiaris; conditions: in vivo
[7] = Unbound plasma concentration in C57BL/6N mouse plasma at 0.1 mg/kg, po measured at 3 hrs; assay type: ADME, organism-based; conditions: in vivo
[8] = target: T2, Prostaglandin D2 receptor (Homo sapiens, UniProt Q13258); experiment: Inhibition of prostanoid DP receptor (unknown origin)
T2 sequence (Q13258 whole entry): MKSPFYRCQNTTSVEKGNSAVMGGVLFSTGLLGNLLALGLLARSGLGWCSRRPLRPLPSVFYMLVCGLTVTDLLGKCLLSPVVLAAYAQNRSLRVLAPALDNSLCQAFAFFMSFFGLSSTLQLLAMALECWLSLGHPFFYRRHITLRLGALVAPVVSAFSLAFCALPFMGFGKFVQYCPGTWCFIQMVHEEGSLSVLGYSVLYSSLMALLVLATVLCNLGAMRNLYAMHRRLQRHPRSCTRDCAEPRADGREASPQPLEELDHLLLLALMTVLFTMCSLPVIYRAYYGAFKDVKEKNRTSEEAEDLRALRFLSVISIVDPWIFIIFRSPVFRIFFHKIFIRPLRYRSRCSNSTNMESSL

[9] = system: Mus musculus; experiment: Antidiabetic activity in HFD fed C57BL/6N mouse assessed as increase in plasma insulin levels at 10 mg/kg, po pretreated for 60 mins measured 5 mins post glucose challenge by OGTT; assay type: functional, organism-based; summary of the method: as §1
[10] = system: Pancreatic islet; experiment: Induction of glucagon secretion in human pancreatic islets in presence of glucose by ELISA; assay type: functional, cell-based
Summary of the method: (§3)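 In the same human islet incubations, SST-14 and glucagon secretion were monitored alongside insulin.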

[11] = target: Somatostatin receptor type 3 (Homo sapiens, UniProt P32745); experiment: Antagonist activity at human SSTR3 expressed in CHO-K1 cell membranes; assay type: functional, cell-based
Summary of the method: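 Counter-screen by filtration membrane binding: competitive displacement of radiolabeled SST-28 from cell membranes expressing human SSTR1, SSTR2, SSTR3 or SSTR4. The IC50 is the mean of at least duplicate experiments within a maximal threefold range.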

[12] = system: Mus musculus; experiment: Antidiabetic activity in HFD fed C57BL/6N mouse assessed as decrease in blood glucose AUC at 0.1 mg/kg administered as single oral dose pretreated for 60 mins followed by glucose challenge measured after 120 mins by OGTT; assay type: functional; set-up: scale not given: the % may be the effect or the level left
Summary of the method: (§4)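 Oral dose titration (0.03-3 mg/kg) in HFD-fed mice, n=8. Dosing was followed by an oral glucose tolerance test. Net blood glucose AUC was expressed as % reduction versus vehicle, with P values versus vehicle.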

[13] = system: Mus musculus; experiment: Antidiabetic activity in HFD fed C57BL/6N mouse assessed as increase in circulating active GLP-1 levels at 10 mg/kg, po pretreated for 60 mins measured 5 mins post glucose challenge by OGTT; assay type: functional, organism-based; summary of the method: as §1
[14] = Clearance in rat at 1 mg/kg, iv or 2 mg/kg, po; assay type: ADME, organism-based; conditions: in vivo
Summary of the method: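 Rat pharmacokinetics after separate intravenous (1 mg/kg) and oral (2 mg/kg) dosing. Clearance is reported in mL/kg/min and half-life in hours. Oral bioavailability is given as F (%).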

[15] = system: Mus musculus; experiment: Antidiabetic activity in HFD fed C57BL/6N mouse assessed as decrease in blood glucose AUC administered as single oral dose pretreated for 60 mins followed by glucose challenge measured after 120 mins by OGTT; conditions: read-out: MED
[16] = system: Mus musculus; experiment: Antidiabetic activity in HFD fed C57BL/6N mouse assessed as increase in circulating active GLP-1 levels at 10 mg/kg, po cotreated with DPP4 inhibitor des-fluoro sitagliptin pretreated with compound for 60 mins followed by glucose challenge measured after 120 mins by OGTT; assay type: functional, organism-based
[17] = Clearance in rhesus monkey at […], iv or 1 mg/kg, po; assay type: ADME, organism-based, Macaca mulatta; conditions: in vivo
[18] = Clearance in dog at […], iv or 1 mg/kg, po; assay type: ADME, organism-based, Canis lupus familiaris; conditions: in vivo
[19] = Drug uptake in C57BL/6N mouse whole blood at 3 mg/kg, po measured at 3 hrs; assay type: ADME, organism-based; conditions: read-out: Drug uptake; summary of the method: as §2
[20] = Drug uptake in C57BL/6N mouse whole blood at 0.03 mg/kg, po measured at 3 hrs; assay type: ADME, organism-based; conditions: read-out: Drug uptake; summary of the method: as §2
[21] = Half life in rhesus monkey at […], iv or 1 mg/kg, po; assay type: ADME, organism-based, Macaca mulatta; conditions: in vivo
[22] = system: Pancreatic islet; experiment: Induction of glucose-dependent insulin secretion in human pancreatic islets at 0.5 to 5 uM preincubated for 30 mins with 2 mM glucose followed by compound addition measured after 60 mins by ELISA; assay type: functional, cell-based
Summary of the method: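 Isolated pancreatic islets from non-diabetic human donors were incubated with compound at 0.5 or 5 µM in 2 mM (G2) or 16 mM (G16) glucose. Insulin secretion was measured against a DMSO control, with P<0.05 significance.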

[23] = system: Pancreatic islet; experiment: Induction of SST-14 secretion in human pancreatic islets in presence of glucose by ELISA; assay type: functional, cell-based; summary of the method: as §3
[24] = system: Mus musculus; experiment: Antidiabetic activity in HFD fed C57BL/6N mouse assessed as decrease in blood glucose AUC at 0.03 mg/kg administered as single oral dose pretreated for 60 mins followed by glucose challenge measured after 120 mins by OGTT; assay type: functional; set-up: scale not given: the % may be the effect or the level left; summary of the method: as §4

Somatostatin receptor type 3, sequence (P32745 whole entry): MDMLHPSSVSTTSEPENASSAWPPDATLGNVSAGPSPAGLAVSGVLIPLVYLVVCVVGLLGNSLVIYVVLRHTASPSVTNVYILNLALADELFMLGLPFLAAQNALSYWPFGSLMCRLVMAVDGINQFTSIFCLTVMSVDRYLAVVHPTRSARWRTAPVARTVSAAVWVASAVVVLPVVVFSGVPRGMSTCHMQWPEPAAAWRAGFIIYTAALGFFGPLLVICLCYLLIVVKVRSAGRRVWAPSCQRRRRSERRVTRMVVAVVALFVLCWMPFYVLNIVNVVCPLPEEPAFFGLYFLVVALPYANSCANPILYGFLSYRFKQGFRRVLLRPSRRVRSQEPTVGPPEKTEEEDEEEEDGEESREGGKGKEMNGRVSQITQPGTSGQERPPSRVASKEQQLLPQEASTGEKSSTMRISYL
Cytochrome P450 2C9, sequence (P11712 whole entry): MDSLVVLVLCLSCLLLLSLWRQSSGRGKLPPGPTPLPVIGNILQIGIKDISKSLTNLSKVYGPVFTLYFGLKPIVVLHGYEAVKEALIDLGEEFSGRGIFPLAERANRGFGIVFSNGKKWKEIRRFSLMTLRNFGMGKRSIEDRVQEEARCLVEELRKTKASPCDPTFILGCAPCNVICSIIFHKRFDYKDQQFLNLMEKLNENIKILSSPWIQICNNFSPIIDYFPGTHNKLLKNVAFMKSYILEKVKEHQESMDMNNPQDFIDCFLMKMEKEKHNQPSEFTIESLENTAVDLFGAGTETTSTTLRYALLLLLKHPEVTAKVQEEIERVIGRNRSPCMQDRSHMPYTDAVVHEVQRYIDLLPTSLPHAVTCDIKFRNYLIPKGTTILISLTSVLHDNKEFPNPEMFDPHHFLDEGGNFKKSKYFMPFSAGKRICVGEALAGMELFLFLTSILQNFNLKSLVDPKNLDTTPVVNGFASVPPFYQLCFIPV

Structure (SMILES): CCOc1cc(CN2CCC3(CC2)CC(=O)N(c2ccc(C(=O)O)cc2)C3)cc(OCC)c1-c1ccc(F)cc1.O=C(O)C(F)(F)F
- Activity [1]: Active
- concentration at 3 h [2]: 131 nM
- Activity [3]: Not Active
- pIC50 [4]: < 4.30
- Activity [5]: Active
- bioavailability [6]: 72%
- Cp(f) [7]: 0.5 nM
- pIC50 [8]: 5.52
- Activity [9]: Active
- Activity [10]: inactive
- pIC50 [11]: < 5.00
- Activity [12]: 58%
- Activity [13]: Active
- clearance [14]: 15.2 mL/min/kg
- minimal effective dose [15]: 0.1 mg/kg
- Activity [16]: Active
- clearance [17]: 11.8 mL/min/kg
- clearance [18]: 2.2 mL/min/kg
- concentration at 3 h [19]: 351 nM
- concentration at 3 h [20]: 4 nM
- half-life [21]: 2 h
- Activity [22]: inactive
- Activity [23]: inactive
- Activity [24]: 23%
